This is an account of results in ChEMBL document CHEMBL4725448, “Substituted Azabicyclo[2.2.1]heptanes as Selective Orexin-1 Antagonists: Discovery of JNJ-54717793” (ACS Med Chem Lett, 2020).

Each structure is given as a SMILES string. Values after ≈ are worked out from the molar mass of the structure shown.

Series [1] in a line: Ex vivo receptor occupancy at OX1R in Sprague-Dawley rat brain tenia tecta using [3H]SB-674042 labelling at 10 mg/kg, po measured after 2 hrs by autoradiography. The format is functional. The essentials:
(§1)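 Rats received a single oral dose, and OX1R occupancy was measured by ex vivo binding autoradiography in brain tenia tecta sections at 0.5, 2 and 6 h after dosing. Occupancy is expressed as percent. Brain and plasma drug levels (ng/mL) were also sampled at the 0.5 h time point.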

In a further series the target is T1, Orexin receptor type 2 (Homo sapiens, UniProt O43614).
T1 sequence (O43614 whole entry): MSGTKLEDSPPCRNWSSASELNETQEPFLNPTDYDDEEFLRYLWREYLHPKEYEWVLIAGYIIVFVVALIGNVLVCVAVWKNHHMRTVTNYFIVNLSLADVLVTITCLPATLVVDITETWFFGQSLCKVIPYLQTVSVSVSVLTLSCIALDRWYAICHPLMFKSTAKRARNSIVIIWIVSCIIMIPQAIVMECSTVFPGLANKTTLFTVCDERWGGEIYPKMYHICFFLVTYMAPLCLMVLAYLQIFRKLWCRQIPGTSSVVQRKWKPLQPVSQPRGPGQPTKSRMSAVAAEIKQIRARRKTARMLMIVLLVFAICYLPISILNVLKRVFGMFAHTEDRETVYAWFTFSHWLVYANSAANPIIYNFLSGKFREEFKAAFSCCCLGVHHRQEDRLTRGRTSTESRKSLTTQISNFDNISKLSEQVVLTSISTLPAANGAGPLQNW
Nature of the series: Binding affinity to human OX2R.

Series [2] is described as follows: Stability in human liver microsomes assessed as extraction ratio. The format is ADME, Microsome. The conditions noted are these: read-out: ERH. The essentials:
(§2)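 Metabolic stability in human or rat liver microsomes, expressed as extraction ratios.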
(In general: Liver microsomes are a subcellular fraction often used to study metabolism.)

Series [3] in a line: Stability in rat liver microsomes assessed as extraction ratio. The format is ADME, Microsome. The conditions noted are these: read-out: ERH. A digest of the protocol: as §2
A short description of series [4]: Protein binding in rat brain assessed as free fraction. Type of series: ADME, tissue-based.
Series [5] is described as follows: Drug concentration in Sprague-Dawley rat plasma at 10 mg/kg, po after 0.5 hrs by LC-MS/MS analysis. The format is ADME, organism-based. A digest of the protocol: (§3)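 Brain and plasma levels (ng/mL) sampled 0.5 h after oral dosing at 10 or 30 mg/kg, alongside the ex vivo tenia tecta occupancy study.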
Series [6] concerns the target T2, Orexin/Hypocretin receptor type 1 (Homo sapiens, UniProt O43613).
T2 sequence (O43613 whole entry): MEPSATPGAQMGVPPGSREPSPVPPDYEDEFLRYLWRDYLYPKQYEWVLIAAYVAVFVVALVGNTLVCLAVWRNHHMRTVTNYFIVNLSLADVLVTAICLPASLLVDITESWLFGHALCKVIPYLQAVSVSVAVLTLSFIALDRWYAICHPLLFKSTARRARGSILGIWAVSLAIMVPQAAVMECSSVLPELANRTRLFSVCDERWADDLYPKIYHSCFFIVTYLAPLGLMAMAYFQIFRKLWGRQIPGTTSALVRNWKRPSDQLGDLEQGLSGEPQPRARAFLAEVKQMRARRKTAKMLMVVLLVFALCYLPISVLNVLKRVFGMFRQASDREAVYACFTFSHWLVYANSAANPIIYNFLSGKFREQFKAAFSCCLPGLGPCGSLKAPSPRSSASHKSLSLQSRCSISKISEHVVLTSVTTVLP
Nature of the series: Binding affinity to human […].

Series [7] in a line: Ex vivo receptor occupancy at OX1R in Sprague-Dawley rat brain tenia tecta using [3H]SB-674042 labelling at 10 mg/kg, po measured after 0.5 hrs by autoradiography. Type of series: functional. The essentials:
as §1

Series [8] in a line: Protein binding in human plasma assessed as free fraction. Type of series: ADME, cell-free.
A short description of series [9]: Drug concentration in Sprague-Dawley rat brain at 10 mg/kg, po after 0.5 hrs by LC-MS/MS analysis. The format is ADME, organism-based. The conditions noted are these: read-out: Ct. A digest of the protocol:
as §3

Series [10] in a line: Permeability across apical to basolateral side in MDCK cells. The format is ADME, cell-based, Canis lupus familiaris. The conditions noted are these: dog.
Series [11] can be described thus: Protein binding in rat plasma assessed as free fraction. Type of series: ADME, cell-free.
The nature of series [12]: Ex vivo receptor occupancy at OX1R in Sprague-Dawley rat brain tenia tecta using [3H]SB-674042 labelling at 10 mg/kg, po measured after 6 hrs by autoradiography. The format is functional. A digest of the protocol: as §1
A short description of series [13]: Permeability across basolateral to apical side in MDCK cells. The conditions noted are these: dog. Type of series: ADME, cell-based, Canis lupus familiaris.
Another series concerns the target T3, PXR (NR1I2) (Homo sapiens, UniProt O75469).
T3 sequence (O75469 whole entry): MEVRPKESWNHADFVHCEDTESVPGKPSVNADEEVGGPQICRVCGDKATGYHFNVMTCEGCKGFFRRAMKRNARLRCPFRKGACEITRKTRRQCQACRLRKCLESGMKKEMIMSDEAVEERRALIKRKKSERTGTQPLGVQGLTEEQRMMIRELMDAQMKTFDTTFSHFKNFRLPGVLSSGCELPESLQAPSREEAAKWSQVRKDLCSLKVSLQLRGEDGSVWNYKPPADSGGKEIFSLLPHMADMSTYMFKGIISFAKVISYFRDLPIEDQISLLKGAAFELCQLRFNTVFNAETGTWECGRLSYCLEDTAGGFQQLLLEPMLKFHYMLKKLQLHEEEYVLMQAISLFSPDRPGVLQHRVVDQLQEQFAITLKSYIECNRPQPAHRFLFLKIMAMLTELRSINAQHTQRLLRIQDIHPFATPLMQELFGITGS
Nature of the series: Induction of human PXR at 10 uM relative to control. The conditions noted are these: read-out: Activity. The format is ADME. A digest of the protocol:
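Human PXR activation as an indirect measure of CYP3A4 induction, at 10 μM, expressed as % of rifampicin control activation.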

Series [14] is described as follows: Ex vivo receptor occupancy at OX1R in po dosed rat tenia tecta after 60 mins. The format is functional, organism-based. The conditions noted are these: 1 h.
The species named for the next series is Homo sapiens. Nature of the series: Selectivity index, ratio of Ki for human OX2R to Ki for human OX1R.

In general, Ki refers to the dissociation constant of the complex between target and ligand, obtained from inhibition or displacement. Read a high Ki as weaker binding. As a reminder, the fraction unbound is the share of the substance not bound to proteins or other matrix. One may read the Papp A→B as how fast a substance crosses the layer from the apical side. Lower therefore signals slow passage. A word on the Papp B→A: it is the apparent permeability from the basolateral to the apical side of a cell layer. Consider `O=C(c1ccccc1-c1ncccn1)N1[C@@H]2CC[C@H]1[C@H](Nc1cnc(C(F)(F)F)cn1)C2`, for which the values for the Activity in [1], in series [7] and in series [12] were 83%, 77% and 48%, respectively. Besides, the Ki was found to be 520 nM at Orexin receptor type 2 and 19 nM in series [6]. Besides, the hepatic extraction ratio was under 0.3 in [2] and 0.38 in series [3]. In addition, the fraction unbound in [4] came out at 0.067; in series [8], 0.15; in [11] it was 0.214. Besides, the concentration at 0.5 h in series [5] was 1480 ng/mL; in series [9] it was 296 ng/mL. In series [10], this molecule registered a Papp A→B of 1.1 ×10⁻⁶ cm/s. In addition, the Papp B→A in series [13] amounted to 68 ×10⁻⁶ cm/s. Moreover, on PXR (NR1I2), the activity at 10 µM was 18%.

The term EC50 denotes the midpoint of the concentration-response curve. Usually ED50 stands for the dose at which the effect has come halfway, by size or by number of responders. Read a high ED50 as a need for a large dose. Turning to `O=C(c1cccc(F)c1-c1ncccn1)N1[C@@H]2CC[C@H]1[C@H](Nc1ncc(C(F)(F)F)cc1F)C2`, the Activity is given as 70% in series [1], 81% in series [7] and 46% in [12]. For the same molecule, the Ki at Orexin receptor type 2 was found to be 1100 nM; in series [6], 15 nM. For the same molecule, the hepatic extraction ratio in [2] came out at 0.49; in [3], 0.8. Further, the results for the fraction unbound in [4], in series [8] and in series [11] were 0.027, 0.056 and 0.064, respectively. Further, the values for the concentration at 0.5 h in series [5] and in series [9] were 837 ng/mL and 539 ng/mL, respectively. The same molecule came in with an EC50 in series [14] of 0.25 µg/mL (≈ 0.526 µM). Also, it took a dose of 4.8 mg/kg to reach the 50% effect level in [14] (po, time 60 min) (ED50). For the same molecule, the Papp A→B in [10] turned out to be 7.7 ×10⁻⁶ cm/s. The Papp B→A in series [13] was 71.3 ×10⁻⁶ cm/s. Also, at PXR (NR1I2), the activity at 10 µM was 39%.

Consider `O=C(c1ccccc1-n1nccn1)N1C2CCC1C(Nc1ccc(Cl)cn1)C2` (racemic), for which the figures for the Ki (on Orexin receptor type 2; in series [6]) were 2130 nM and 96 nM, respectively. For the same molecule, the figures for the hepatic extraction ratio in [2] and in series [3] were 0.88 and over 0.92, respectively. For the same molecule, the Ratio Ki in the series filed under Homo sapiens is 20.
